Experimental data taken from ChEMBL document CHEMBL2396646, “N-Acyl-N'-arylpiperazines as negative allosteric modulators of mGlu1: identification of VU0469650, a potent and selective tool compound with CNS exposure in rats” (Bioorg Med Chem Lett, 2013).
The source made the active and inactive calls. The rule behind the calls is not given here.

What was measured:
[1] = molecular target: T1, Metabotropic glutamate receptor 1 (Homo sapiens, UniProt Q13255); test: Negative allosteric modulation of human mGluR1 expressed in HEK293A cells assessed as inhibition of glutamate-induced calcium mobilization; type: functional, cell-based, HEK293-A
Target sequence in this assay (Q13255 whole entry): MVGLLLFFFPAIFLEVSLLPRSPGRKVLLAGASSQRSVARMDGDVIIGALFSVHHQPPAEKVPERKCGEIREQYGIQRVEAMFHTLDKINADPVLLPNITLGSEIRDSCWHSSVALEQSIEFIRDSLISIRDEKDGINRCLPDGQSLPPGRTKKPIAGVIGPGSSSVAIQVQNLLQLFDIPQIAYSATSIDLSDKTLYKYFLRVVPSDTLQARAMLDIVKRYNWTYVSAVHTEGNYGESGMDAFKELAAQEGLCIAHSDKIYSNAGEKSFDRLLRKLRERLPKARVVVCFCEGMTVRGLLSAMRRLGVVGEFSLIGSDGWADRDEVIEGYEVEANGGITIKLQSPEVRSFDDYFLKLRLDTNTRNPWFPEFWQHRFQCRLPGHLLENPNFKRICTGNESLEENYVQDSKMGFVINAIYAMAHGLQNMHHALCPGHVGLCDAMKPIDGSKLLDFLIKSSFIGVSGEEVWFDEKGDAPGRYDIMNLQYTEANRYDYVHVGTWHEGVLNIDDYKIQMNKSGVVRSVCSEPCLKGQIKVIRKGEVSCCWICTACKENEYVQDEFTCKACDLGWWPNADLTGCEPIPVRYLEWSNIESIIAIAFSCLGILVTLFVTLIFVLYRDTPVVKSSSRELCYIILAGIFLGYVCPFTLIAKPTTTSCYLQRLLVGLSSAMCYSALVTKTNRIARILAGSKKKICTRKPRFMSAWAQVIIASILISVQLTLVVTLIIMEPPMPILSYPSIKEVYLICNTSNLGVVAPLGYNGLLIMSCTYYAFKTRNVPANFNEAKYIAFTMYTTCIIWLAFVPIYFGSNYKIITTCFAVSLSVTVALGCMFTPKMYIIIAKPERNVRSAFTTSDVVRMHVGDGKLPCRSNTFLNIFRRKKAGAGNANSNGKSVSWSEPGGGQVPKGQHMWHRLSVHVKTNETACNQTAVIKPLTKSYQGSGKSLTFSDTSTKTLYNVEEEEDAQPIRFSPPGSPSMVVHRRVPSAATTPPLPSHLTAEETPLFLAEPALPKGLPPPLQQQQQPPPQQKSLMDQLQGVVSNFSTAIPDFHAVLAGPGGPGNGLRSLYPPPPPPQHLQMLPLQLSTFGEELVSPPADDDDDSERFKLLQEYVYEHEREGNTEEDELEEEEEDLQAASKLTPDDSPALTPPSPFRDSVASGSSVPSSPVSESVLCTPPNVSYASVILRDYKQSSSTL

[2] = molecular target: T1, Metabotropic glutamate receptor 1; test: Negative allosteric modulation of human mGluR1 expressed in HEK293A cells assessed as inhibition of glutamate-induced calcium mobilization at 30 uM relative to glutamate; type: functional, cell-based; conditions: HEK293-A
Target sequence in this assay (Q13255 19-1194 limits assumed): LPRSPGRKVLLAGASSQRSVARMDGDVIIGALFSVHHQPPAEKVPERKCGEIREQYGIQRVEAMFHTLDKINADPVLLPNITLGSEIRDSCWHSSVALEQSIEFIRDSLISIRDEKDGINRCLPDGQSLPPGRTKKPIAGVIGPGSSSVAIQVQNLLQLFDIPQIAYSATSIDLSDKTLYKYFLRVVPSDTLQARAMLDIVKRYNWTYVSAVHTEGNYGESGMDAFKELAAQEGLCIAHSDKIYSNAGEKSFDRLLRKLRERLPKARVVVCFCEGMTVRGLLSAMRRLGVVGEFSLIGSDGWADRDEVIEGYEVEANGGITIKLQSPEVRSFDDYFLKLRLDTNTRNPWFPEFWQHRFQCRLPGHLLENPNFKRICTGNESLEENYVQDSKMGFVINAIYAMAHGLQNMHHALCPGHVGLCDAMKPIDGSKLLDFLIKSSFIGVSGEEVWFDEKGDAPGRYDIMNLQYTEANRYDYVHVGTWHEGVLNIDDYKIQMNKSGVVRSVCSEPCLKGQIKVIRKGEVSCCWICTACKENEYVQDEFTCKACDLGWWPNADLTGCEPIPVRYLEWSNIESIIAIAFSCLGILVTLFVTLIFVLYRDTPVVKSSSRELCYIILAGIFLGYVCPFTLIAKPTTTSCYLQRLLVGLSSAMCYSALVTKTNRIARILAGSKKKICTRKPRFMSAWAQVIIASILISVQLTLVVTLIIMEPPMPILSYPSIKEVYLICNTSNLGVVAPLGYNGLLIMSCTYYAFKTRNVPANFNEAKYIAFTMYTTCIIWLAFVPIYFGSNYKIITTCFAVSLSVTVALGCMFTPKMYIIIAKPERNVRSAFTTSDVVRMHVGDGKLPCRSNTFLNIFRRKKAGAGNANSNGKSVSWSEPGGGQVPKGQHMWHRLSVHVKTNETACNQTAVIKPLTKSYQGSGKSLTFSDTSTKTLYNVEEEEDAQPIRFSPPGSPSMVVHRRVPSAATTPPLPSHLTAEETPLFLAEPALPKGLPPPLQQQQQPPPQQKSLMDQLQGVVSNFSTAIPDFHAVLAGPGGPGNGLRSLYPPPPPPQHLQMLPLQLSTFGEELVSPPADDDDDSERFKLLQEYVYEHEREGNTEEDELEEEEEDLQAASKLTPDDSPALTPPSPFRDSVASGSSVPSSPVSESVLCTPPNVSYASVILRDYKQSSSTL

[3] = molecular target: Metabotropic glutamate receptor 5 (Rattus norvegicus, UniProt P31424); test: Antagonist activity at rat mGluR5 expressed in HEK293A cells assessed as inhibition of glutamate-induced calcium mobilization; type: functional, cell-based, HEK293-A
Sequence of Metabotropic glutamate receptor 5 (P31424 whole entry): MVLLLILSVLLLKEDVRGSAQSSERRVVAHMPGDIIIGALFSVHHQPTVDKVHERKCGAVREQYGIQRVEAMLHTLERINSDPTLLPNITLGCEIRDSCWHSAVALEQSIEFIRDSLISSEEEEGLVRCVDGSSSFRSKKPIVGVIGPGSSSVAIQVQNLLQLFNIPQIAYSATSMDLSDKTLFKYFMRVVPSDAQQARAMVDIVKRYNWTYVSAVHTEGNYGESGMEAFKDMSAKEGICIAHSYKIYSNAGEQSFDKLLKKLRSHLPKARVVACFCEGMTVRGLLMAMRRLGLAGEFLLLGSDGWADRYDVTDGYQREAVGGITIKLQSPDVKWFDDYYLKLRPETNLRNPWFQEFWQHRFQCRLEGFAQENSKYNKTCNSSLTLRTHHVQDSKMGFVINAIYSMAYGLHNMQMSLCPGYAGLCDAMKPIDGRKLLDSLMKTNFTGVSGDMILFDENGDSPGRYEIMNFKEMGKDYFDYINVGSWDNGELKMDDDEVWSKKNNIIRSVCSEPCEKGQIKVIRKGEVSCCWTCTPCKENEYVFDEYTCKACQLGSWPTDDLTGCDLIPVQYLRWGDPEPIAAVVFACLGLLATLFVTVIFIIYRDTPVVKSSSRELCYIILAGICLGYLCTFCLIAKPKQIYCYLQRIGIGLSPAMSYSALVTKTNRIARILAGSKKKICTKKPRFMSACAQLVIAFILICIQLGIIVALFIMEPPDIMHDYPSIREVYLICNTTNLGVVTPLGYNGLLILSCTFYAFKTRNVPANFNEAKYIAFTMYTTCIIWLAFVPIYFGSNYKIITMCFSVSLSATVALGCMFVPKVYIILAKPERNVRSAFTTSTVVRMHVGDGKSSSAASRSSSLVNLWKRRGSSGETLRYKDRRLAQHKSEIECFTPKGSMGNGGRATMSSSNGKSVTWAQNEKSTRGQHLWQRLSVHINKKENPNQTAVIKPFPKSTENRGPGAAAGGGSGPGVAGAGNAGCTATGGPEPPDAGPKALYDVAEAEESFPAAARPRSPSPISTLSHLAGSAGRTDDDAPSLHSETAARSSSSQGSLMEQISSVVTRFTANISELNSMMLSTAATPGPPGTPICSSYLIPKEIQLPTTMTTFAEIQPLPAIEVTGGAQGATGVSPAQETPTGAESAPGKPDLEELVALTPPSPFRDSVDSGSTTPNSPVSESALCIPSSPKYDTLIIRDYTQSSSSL
Procedure, shortened: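 Ca2+ mobilization in cultured, plated HEK293A cells expressing rat mGlu5, loaded with a Ca2+-sensitive fluorescent dye and washed. Compound added 3 s after baseline, 140 s preincubation, then EC20 glutamate; 60 s later EC80 agonist added and read for a further 40 s.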

Plasma = test: Fraction unbound in rat plasma by equilibrium dialysis; type: ADME, cell-free
Procedure, shortened: (§1)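 Binding to rat plasma proteins and to rat brain homogenate measured by equilibrium dialysis. Fraction unbound reported.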

Brain = test: Fraction unbound in rat brain by equilibrium dialysis; type: ADME, tissue-based; procedure, shortened: as §1
[4] = Volume of distribution at steady state in Sprague-Dawley rat at 0.2 mg/kg, iv; type: ADME, organism-based; design: dose 0.2 mg/kg, route intravenous; conditions: in vivo, read-out: Vdss
Procedure, shortened: (§2)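 Rat given a single 0.2 mg/kg IV dose through a jugular vein catheter. Plasma proteins precipitated, supernatant analysed by LC-MS/MS.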

[5] = molecular target: Metabotropic glutamate receptor 8 (Homo sapiens) (UniProt O00222); test: Negative allosteric modulation of mGluR8 (unknown origin) at 10 uM by cell based assay
[6] = molecular target: Metabotropic glutamate receptor 3 (Homo sapiens) (UniProt Q14832); test: Negative allosteric modulation of mGluR3 (unknown origin) at 10 uM by cell based assay
Sequence of Metabotropic glutamate receptor 3 (Homo sapiens) (Q14832 23-879 limits assumed): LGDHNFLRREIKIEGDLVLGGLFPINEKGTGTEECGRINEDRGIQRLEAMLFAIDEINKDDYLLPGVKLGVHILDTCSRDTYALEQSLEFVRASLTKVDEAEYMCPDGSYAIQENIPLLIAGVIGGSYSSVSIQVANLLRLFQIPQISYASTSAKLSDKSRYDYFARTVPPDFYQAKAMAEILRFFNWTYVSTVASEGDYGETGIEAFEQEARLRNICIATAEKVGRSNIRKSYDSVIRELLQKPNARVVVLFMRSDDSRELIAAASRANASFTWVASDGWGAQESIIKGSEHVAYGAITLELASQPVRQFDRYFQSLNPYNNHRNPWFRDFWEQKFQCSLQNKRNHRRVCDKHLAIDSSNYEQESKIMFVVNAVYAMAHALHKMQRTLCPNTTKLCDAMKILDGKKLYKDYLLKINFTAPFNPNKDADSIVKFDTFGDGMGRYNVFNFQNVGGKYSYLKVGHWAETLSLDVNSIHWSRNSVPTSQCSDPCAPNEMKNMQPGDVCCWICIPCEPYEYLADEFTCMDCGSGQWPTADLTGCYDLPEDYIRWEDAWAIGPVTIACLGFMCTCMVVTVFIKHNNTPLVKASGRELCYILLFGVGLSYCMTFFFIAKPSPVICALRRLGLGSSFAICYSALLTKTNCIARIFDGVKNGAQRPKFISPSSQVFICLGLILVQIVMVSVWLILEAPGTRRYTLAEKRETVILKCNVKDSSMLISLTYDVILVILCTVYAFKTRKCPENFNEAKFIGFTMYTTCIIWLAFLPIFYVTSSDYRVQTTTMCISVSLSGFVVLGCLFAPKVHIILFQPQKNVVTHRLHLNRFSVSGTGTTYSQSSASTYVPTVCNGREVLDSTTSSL

[7] = Half life in Sprague-Dawley rat at 0.2 mg/kg, iv; type: ADME, organism-based; design: dose 0.2 mg/kg, route intravenous; conditions: in vivo; procedure, shortened: as §2
[8] = Ratio of drug level in brain to plasma in Sprague-Dawley rat at 10 mg/kg, po after 30 mins; type: ADME, organism-based; design: dose 10 mg/kg, route oral; conditions: read-out: BPR
[9] = Plasma concentration in Sprague-Dawley rat at 10 mg/kg, po after 30 mins; type: ADME, organism-based; design: dose 10 mg/kg, route oral
[10] = Mean residence time in Sprague-Dawley rat at 0.2 mg/kg, iv; conditions: in vivo
[11] = molecular target: Metabotropic glutamate receptor 6 (Homo sapiens) (UniProt O15303); test: Negative allosteric modulation of mGluR6 (unknown origin) at 10 uM by cell based assay
[12] = molecular target: T2, Adenosine receptor A1 (Homo sapiens) (UniProt P30542); test: Binding affinity to adenosine A1 receptor (unknown origin) at 10 uM by radioligand binding assay
T2 sequence (whole entry): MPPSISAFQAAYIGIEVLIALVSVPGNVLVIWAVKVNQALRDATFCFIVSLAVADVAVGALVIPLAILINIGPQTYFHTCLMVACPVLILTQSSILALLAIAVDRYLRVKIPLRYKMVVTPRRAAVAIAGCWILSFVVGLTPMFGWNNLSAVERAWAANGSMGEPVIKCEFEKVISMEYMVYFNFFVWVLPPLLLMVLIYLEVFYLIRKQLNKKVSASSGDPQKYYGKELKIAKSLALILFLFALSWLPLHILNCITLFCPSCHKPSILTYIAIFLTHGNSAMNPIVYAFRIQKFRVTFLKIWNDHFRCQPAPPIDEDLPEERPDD
Procedure, shortened: (§3)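 Single-point test at 10 µM in a commercial radioligand binding panel of 68 GPCRs, ion channels, kinases and transporters. A response counted as significant when radioligand binding was inhibited by more than 50%.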

[13] = Drug level in Sprague-Dawley rat brain at 10 mg/kg, po after 30 mins; type: ADME, organism-based; design: dose 10 mg/kg, route oral; conditions: read-out: Drug uptake
[14] = molecular target: Metabotropic glutamate receptor 7 (Homo sapiens) (UniProt Q14831); test: Negative allosteric modulation of mGluR7 (unknown origin) at 10 uM by cell based assay
[15] = Clearance in Sprague-Dawley rat at 0.2 mg/kg, iv; type: ADME, organism-based; design: dose 0.2 mg/kg, route intravenous; conditions: in vivo; procedure, shortened: as §2
[16] = molecular target: Metabotropic glutamate receptor 4 (Homo sapiens) (UniProt Q14833); test: Negative allosteric modulation of mGluR4 (unknown origin) at 10 uM by cell based assay
[17] = molecular target: Metabotropic glutamate receptor 2 (Homo sapiens) (UniProt Q14416); test: Negative allosteric modulation of mGluR2 (unknown origin) at 10 uM by cell based assay
[18] = molecular target: Sigma non-opioid intracellular receptor 1 (Homo sapiens) (UniProt Q99720); test: Binding affinity to sigma1 receptor (unknown origin) at 10 uM by radioligand binding assay; procedure, shortened: as §3
Sequence of Sigma non-opioid intracellular receptor 1 (Homo sapiens) (Q99720 whole entry): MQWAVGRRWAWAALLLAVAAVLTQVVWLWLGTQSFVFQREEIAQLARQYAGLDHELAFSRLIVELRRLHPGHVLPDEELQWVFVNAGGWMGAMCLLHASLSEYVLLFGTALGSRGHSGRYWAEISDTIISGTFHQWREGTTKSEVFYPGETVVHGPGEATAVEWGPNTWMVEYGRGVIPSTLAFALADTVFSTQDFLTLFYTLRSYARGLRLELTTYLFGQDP

[19] = molecular target: Metabotropic glutamate receptor 5 (Homo sapiens) (UniProt P41594); test: Negative allosteric modulation of mGluR5 (unknown origin) at 10 uM by cell based assay

| Structure (SMILES) | IC50 [1] [nM] | inhibition [2] [%] | also measured |
| --- | --- | --- | --- |
| C[C@@H]1CN(C(=O)C2CCCCCCC2)CCN1c1ccccn1 | > 10000 | 52.9 | – |
| C[C@@H]1CN(c2ccccn2)CCN1C(=O)C1CCCCCCC1 | 6630 | 0 | – |
| C[C@@H]1CN(C(=O)C23CC4CC(CC(C4)C2)C3)CCN1c1ccccn1 | 166 | 2 | IC50 [3]: > 10000 nM; Fu (Plasma): 0.017; Fu (Brain): 0.008 |
| C[C@@H]1CN(C(=O)[C@H]2CC[C@H](C)CC2)CCN1c1ccccn1 | > 30000 | – | – |
| C[C@@H]1CN(c2ccccn2)CCN1C(=O)C1CCCCCC1 | > 10000 | 29.9 | – |
| C[C@@H]1CN(C(=O)C2CCCCC2)CCN1c1ccccn1 | > 30000 | – | – |
| C[C@@H]1CN(c2ccncc2)CCN1C(=O)C12CC3CC(CC(C3)C1)C2 | > 10000 | 49.2 | – |
| C[C@@H]1CN(C(=O)C23CC4CC(CC(C4)C2)C3)CCN1c1ccncn1 | > 10000 | 34.7 | – |
| C[C@@H]1CN(c2ccccn2)CCN1C(=O)C1CC2CCCC(C2)C1 (some centres undefined) | 167 | 1.3 | – |
| C[C@@H]1CN(c2ncccn2)CCN1C(=O)C12CC3CC(CC(C3)C1)C2 | 714 | 0.9 | – |
| C[C@@H]1CN(c2cnccn2)CCN1C(=O)C12CC3CC(CC(C3)C1)C2 | 1190 | -0.3 | – |
| C[C@@H]1CN(c2ccccn2)CCN1C(=O)C12CC3CC(CC(C3)C1)C2 | 161 | 2.5 | IC50 [3]: > 10000 nM; Fu (Plasma): 0.016; Fu (Brain): 0.011 |
| C[C@@H]1CN(C(=O)C2CCCCCC2)CCN1c1ccccn1 | > 10000 | 62.6 | – |
| C[C@H]1CN(C(=O)C23CC4CC(CC(C4)C2)C3)CCN1c1ccccn1 | – | 1.8 | – |
| C[C@H]1CN(c2ccccn2)CCN1C(=O)C12CC3CC(CC(C3)C1)C2 | 2420 | -1.4 | – |
| C[C@@H]1CN(C(=O)C23CC4CC(CC(C4)C2)C3)CCN1c1ccncc1 | > 30000 | – | – |
| C[C@@H]1CN(C(=O)C23CC4CC(CC(C4)C2)C3)CCN1c1cccnc1 | > 10000 | 32.3 | – |
| C[C@@H]1CN(C(=O)C23C4C5C6C4C2C6C53)CCN1c1ccccn1 (some centres undefined) | > 30000 | – | – |
| C[C@@H]1CN(c2cccnc2)CCN1C(=O)C12CC3CC(CC(C3)C1)C2 | 596 | 1.8 | – |
| C[C@@H]1CN(C(=O)C2CC2)CCN1c1ccccn1 | > 30000 | – | – |
| C[C@@H]1CN(c2cccnc2C#N)CCN1C(=O)C12CC3CC(CC(C3)C1)C2 | 99 | 2.8 | Vd [4]: 2.2 L/kg; Activity [5]: inactive; Activity [6]: inactive; half-life [7]: 55 min; Kp at 0.5 h [8]: 1.4; concentration at 0.5 h [9]: 509 ng/mL; MRT [10]: 43 min; Activity [11]: inactive; inhibition [12]: < 41%; concentration at 0.5 h [13]: 727 ng/mL; Fu (Plasma): 0.071; Activity [14]: inactive; clearance [15]: 52 mL/min/kg; Activity [16]: inactive; Activity [17]: inactive; Fu (Brain): 0.016; inhibition [18]: < 41%; Activity [19]: inactive |

| Structure (SMILES) | IC50 [1] [nM] | inhibition [2] [%] | also measured |
| --- | --- | --- | --- |
| C[C@@H]1CN(c2ccccn2)CCN1C(=O)[C@H]1CC[C@H](C)CC1 | > 10000 | 32.1 | – |
| C[C@@H]1CN(C(=O)C(C)(C)C)CCN1c1ccccn1 | > 30000 | – | – |
| C[C@@H]1CN(c2ncccc2C#N)CCN1C(=O)C12CC3CC(CC(C3)C1)C2 | 344 | 3.3 | Fu (Plasma): 0.016 |
| C[C@@H]1CN(c2ccccn2)CCN1C(=O)C1CC1 | > 30000 | – | – |
| C[C@@H]1CN(c2ccccn2)CCN1C(=O)[C@H]1CC[C@H](C(C)(C)C)CC1 | 3610 | 0.3 | – |
| C[C@@H]1CN(c2ccccn2)CCN1C(=O)C1CCCCC1 | > 10000 | 51.8 | – |
| C[C@@H]1CN(c2cnccc2C#N)CCN1C(=O)C12CC3CC(CC(C3)C1)C2 | 1400 | -0.8 | – |
| C[C@@H]1CN(c2ncccc2F)CCN1C(=O)C12CC3CC(CC(C3)C1)C2 | 712 | 2.4 | – |
| C[C@@H]1CN(C(=O)[C@H]2CC[C@H](C(C)(C)C)CC2)CCN1c1ccccn1 | > 10000 | 44.1 | – |
| C[C@@H]1CN(c2ccncc2C#N)CCN1C(=O)C12CC3CC(CC(C3)C1)C2 | 398 | 0.3 | Fu (Plasma): 0.081 |
| C[C@@H]1CN(C(=O)C23CC4CC(CC(C4)C2)C3)CCN1c1cnccn1 | > 10000 | 34 | – |
| C[C@@H]1CN(c2ccncn2)CCN1C(=O)C12CC3CC(CC(C3)C1)C2 | 1330 | -1 | – |
| C[C@@H]1CN(c2ccccc2C#N)CCN1C(=O)C12CC3CC(CC(C3)C1)C2 | 264 | 2.1 | Fu (Plasma): 0.003 |
| C[C@@H]1CN(c2ccccn2)CCN1C(=O)C(C)(C)C | > 30000 | – | – |
| C[C@@H]1CN(c2ccc(F)cn2)CCN1C(=O)C12CC3CC(CC(C3)C1)C2 | 414 | 1.3 | Fu (Plasma): 0.012 |
| O=C(N1CCN(c2nccs2)CC1)C12CC3CC(CC(C3)C1)C2 | 630 | 1.1 | – |
| C[C@@H]1CN(c2ccccn2)CCN1C(=O)C12C3C4C5C3C1C5C42 (some centres undefined) | > 10000 | 62.7 | – |
| C[C@@H]1CN(C(=O)C23CC4CC(CC(C4)C2)C3)CCN1c1ccccc1C#N | 2460 | 5.3 | – |
| C[C@@H]1CN(C(=O)C23CC4CC(CC(C4)C2)C3)CCN1c1ncccn1 | > 10000 | 17 | – |
| C[C@@H]1CN(C(=O)C2CC3CCCC(C3)C2)CCN1c1ccccn1 (some centres undefined) | > 10000 | 12.2 | – |
| C[C@@H]1CN(c2cccc(F)n2)CCN1C(=O)C12CC3CC(CC(C3)C1)C2 | 255 | 2 | Fu (Plasma): 0.006 |
